Measured values: ChEMBL document CHEMBL1949633, “Novel morpholine ketone analogs as potent histamine H3 receptor inverse agonists with wake activity” (Bioorg Med Chem Lett, 2012)
Each block holds one compound with its values, some of them ahead of it. Active and inactive are the calls of the source. The calls are words filed in the database; no cut-off is given here.

Tests used:
Histamine H3 receptor [1] = target: Histamine H3 receptor (Homo sapiens, UniProt Q9Y5N1); assay: Displacement of [3H]NAMH from human histamine H3 receptor
Histamine H3 receptor [2] = target: Histamine H3 receptor (Rattus norvegicus, UniProt Q9QYN8); assay: Displacement of [3H]NAMH from rat histamine H3 receptor
Outline: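 Radioligand binding with [3H]NAMH in membranes from cells transfected with human or rat H3 receptor. Ki values averaged from at least two determinations; assay-to-assay variation typically within 2.5-fold.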

[3] = Half life in rat liver microsomes; type: ADME, Microsome
[4] = Half life in dog liver microsomes; type: ADME, Canis lupus familiaris, Microsome
[5] = Half life in mouse liver microsomes; type: ADME, Microsome
[6] = Half life in human liver microsomes; type: ADME, Microsome
[7] = Oral bioavailability in rat at 5 mg/kg; type: ADME, organism-based; conditions: in vivo
Outline: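 Rats received 5 mg/kg po in 50% Tween 80, 40% propylene carbonate and 10% propylene glycol. The iv comparison dose was formulated in 3% DMSO, 30% solutol and 67% phosphate-buffered saline.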

Rattus norvegicus [8] = assay: Effect on sleep-awake cycle in ip dosed EEG/EMG Sprague-Dawley rat model assessed as wake promotion time at 10 mg/kg, ip (reference value: 101 +/- 7 mins); type: functional; conditions: route intraperitoneal
[9] = Aqueous solubility of the compound at pH 7.4; type: physicochemical; conditions: aqueous medium
Rattus norvegicus [10] = assay: Effect on sleep-awake cycle in EEG/EMG Sprague-Dawley rat model assessed as increase in rapid eye movement sleep at 60 mg/kg, ip after 4 hrs; type: functional, organism-based; parameters: dose 60 mg/kg
Rattus norvegicus [11] = assay: Effect on sleep-awake cycle in EEG/EMG Sprague-Dawley rat model assessed as wake promotion at 60 mg/kg, ip after 4 hrs; type: functional; conditions: route intraperitoneal
Rattus norvegicus [12] = assay: Effect on sleep-awake cycle in EEG/EMG Sprague-Dawley rat model assessed as wake promotion at 60 mg/kg, ip after 4 hrs relative to control; type: functional; conditions: route intraperitoneal
Outline: (§1)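 Male Sprague Dawley rats were surgically implanted for chronic EEG and EMG recording and dosed ip at 10, 30 or 60 mg/kg or with vehicle. Line 2 is read as cumulative time awake over 4 h post-dose (4 h AUC), or percent time awake. Line 1 is theta-range EEG power (~6–9 Hz, FFT amplitude) at 1 h. n = 7-8/group; Dunnett's test versus vehicle.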

Rattus norvegicus [13] = assay: Effect on sleep-awake cycle in EEG/EMG Sprague-Dawley rat model assessed as increase in slow-wave sleep at 60 mg/kg, ip after 4 hrs; type: functional, organism-based; parameters: dose 60 mg/kg
[14] = Ratio of drug uptake in rat brain to plasma at 10 mg/kg, ip measured after 1 hr; type: ADME, organism-based; parameters: dose 10 mg/kg, route intraperitoneal; conditions: read-out: BPR
Outline: (§2)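 Male-unspecified rats dosed 10 mg/kg ip in 0.5% methylcellulose, 0.2% Tween 80 in water; brain concentration (ng/g) measured at 1, 4, 6 and 24 h post dose. Brain-to-plasma ratio taken at 1 h.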

Rattus norvegicus [15] = assay: Toxicity in EEG/EMG Sprague-Dawley rat model assessed as adverse EEG activity at 10 to 60 mg/kg, ip; type: organism-based; parameters: dose 10-60 mg/kg, route intraperitoneal; conditions: in vivo
[16] = target: Sigma non-opioid intracellular receptor 1 (Homo sapiens) (UniProt Q99720); assay: Inhibition of human sigma 1 receptor at 10 uM
Outline: (§3)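 Selectivity panel of 70 GPCRs, ion channels and enzymes run by a contract screening service; percent inhibition at 10 µM test concentration.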

Rattus norvegicus [17] = assay: Effect on sleep-awake cycle in EEG/EMG Sprague-Dawley rat model assessed as increase in EEG theta range at 30 to 60 mg/kg, ip after 1 hr; type: functional; conditions: dose mg/kg 30-60; route intraperitoneal; outline: as §1
Rattus norvegicus [18] = assay: AUC (0 to 6 hrs) in rat at 5 mg/kg, po; type: ADME, organism-based, Plasma; parameters: time < 6 hr, dose 5 mg/kg, route oral; conditions: in vivo
Rattus norvegicus [19] = assay: Effect on sleep-awake cycle in EEG/EMG Sprague-Dawley rat model assessed as change in EEG theta frequency at 30 to 60 mg/kg, ip after 1 hr; type: functional, organism-based
Cytochrome P450 2D6 = Cytochrome P450 2D6 (Homo sapiens, UniProt P10635); assay: Inhibition of CYP2D6; type: ADME
Rattus norvegicus [20] = assay: Effect on sleep-awake cycle in ip dosed EEG/EMG Sprague-Dawley rat model assessed as wake promotion time at 30 mg/kg, ip (reference value: 101 +/- 7 mins); type: functional; conditions: route intraperitoneal
Rattus norvegicus [21] = assay: Effect on sleep-awake cycle in EEG/EMG Sprague-Dawley rat model assessed as sleep rebound at 10 to 60 mg/kg, ip up to 22 hrs; type: functional, organism-based
Cytochrome P450 1A2 = target: T1, Cytochrome P450 1A2 (Homo sapiens, UniProt P05177); assay: Inhibition of CYP1A2; type: ADME
T1 sequence (P05177 whole entry): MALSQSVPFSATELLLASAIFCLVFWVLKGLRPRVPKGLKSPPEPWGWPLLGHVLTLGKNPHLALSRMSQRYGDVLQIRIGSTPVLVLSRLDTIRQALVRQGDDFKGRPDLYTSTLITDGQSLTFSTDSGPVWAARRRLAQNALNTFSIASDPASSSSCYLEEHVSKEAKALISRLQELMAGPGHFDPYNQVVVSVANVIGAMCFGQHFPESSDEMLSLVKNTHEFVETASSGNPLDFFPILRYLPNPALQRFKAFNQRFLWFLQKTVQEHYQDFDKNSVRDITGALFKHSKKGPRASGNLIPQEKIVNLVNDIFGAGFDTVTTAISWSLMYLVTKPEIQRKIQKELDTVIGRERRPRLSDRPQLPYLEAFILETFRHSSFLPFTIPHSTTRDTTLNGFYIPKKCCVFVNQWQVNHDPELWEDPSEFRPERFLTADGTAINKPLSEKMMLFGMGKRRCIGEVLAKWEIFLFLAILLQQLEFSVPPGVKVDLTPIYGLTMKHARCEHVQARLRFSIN

Cytochrome P450 2C9 = Cytochrome P450 2C9 (Homo sapiens, UniProt P11712); assay: Inhibition of CYP2C9; type: ADME
Cytochrome P450 2C19 = Cytochrome P450 2C19 (Homo sapiens, UniProt P33261); assay: Inhibition of CYP2C19; type: ADME
[22] = target: Nischarin (Rattus norvegicus) (UniProt Q4G017); assay: Inhibition of rat imidazoline I2 receptor at 10 uM; outline: as §3
Cytochrome P450 3A4 = Cytochrome P450 3A4 (Homo sapiens, UniProt P08684); assay: Inhibition of CYP3A4; type: ADME
Rattus norvegicus [23] = assay: Effect on sleep-awake cycle in ip dosed EEG/EMG Sprague-Dawley rat model assessed as wake promotion after 4 hrs; type: functional, organism-based
Rattus norvegicus [24] = assay: Effect on sleep-awake cycle in ip dosed EEG/EMG Sprague-Dawley rat model assessed as wake promotion time at 60 mg/kg, ip (reference value: 101 +/- 7 mins); type: functional; conditions: route intraperitoneal
Rattus norvegicus [25] = assay: Effect on sleep-awake cycle in EEG/EMG Sprague-Dawley rat model assessed as increase in slow-wave sleep at 30 mg/kg, ip after 4 hrs; type: functional, organism-based; parameters: dose 30 mg/kg
[26] = Drug uptake in rat brain at 10 mg/kg, ip measured after 1 hr; type: ADME, organism-based; parameters: dose 10 mg/kg, route intraperitoneal; conditions: read-out: Drug uptake; outline: as §2
Rattus norvegicus [27] = assay: Effect on sleep-awake cycle in EEG/EMG Sprague-Dawley rat model assessed as increase in rapid eye movement sleep at 30 mg/kg, ip after 4 hrs; type: functional, organism-based; parameters: dose 30 mg/kg
Brain = assay: Drug uptake in rat brain at 10 mg/kg, ip measured after 24 hrs; type: ADME, organism-based; parameters: dose 10 mg/kg, route intraperitoneal; conditions: in vivo; outline: as §2
[28] = Drug uptake in rat brain at 10 mg/kg, ip measured after 4 hrs; type: ADME, organism-based; parameters: dose 10 mg/kg, route intraperitoneal; conditions: read-out: Drug uptake; outline: as §2
[29] = Drug uptake in rat brain at 10 mg/kg, ip measured after 6 hrs; type: ADME, organism-based; parameters: dose 10 mg/kg, route intraperitoneal; conditions: read-out: Drug uptake; outline: as §2

Chain of Histamine H3 receptor (Rattus norvegicus, UniProt Q9QYN8) (Q9QYN8 whole entry): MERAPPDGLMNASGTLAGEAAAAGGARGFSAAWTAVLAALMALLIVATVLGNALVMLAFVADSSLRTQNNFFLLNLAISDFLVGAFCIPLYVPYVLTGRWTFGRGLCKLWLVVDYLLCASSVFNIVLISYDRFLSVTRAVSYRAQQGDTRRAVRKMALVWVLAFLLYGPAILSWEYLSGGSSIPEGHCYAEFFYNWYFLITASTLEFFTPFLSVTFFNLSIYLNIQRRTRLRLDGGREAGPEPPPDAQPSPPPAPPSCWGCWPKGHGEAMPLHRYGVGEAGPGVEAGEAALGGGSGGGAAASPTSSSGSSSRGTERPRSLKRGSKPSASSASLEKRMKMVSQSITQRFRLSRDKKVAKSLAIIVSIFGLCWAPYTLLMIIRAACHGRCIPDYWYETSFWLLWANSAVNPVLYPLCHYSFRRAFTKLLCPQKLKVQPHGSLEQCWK
Chain of Histamine H3 receptor (Homo sapiens, UniProt Q9Y5N1) (Q9Y5N1 whole entry): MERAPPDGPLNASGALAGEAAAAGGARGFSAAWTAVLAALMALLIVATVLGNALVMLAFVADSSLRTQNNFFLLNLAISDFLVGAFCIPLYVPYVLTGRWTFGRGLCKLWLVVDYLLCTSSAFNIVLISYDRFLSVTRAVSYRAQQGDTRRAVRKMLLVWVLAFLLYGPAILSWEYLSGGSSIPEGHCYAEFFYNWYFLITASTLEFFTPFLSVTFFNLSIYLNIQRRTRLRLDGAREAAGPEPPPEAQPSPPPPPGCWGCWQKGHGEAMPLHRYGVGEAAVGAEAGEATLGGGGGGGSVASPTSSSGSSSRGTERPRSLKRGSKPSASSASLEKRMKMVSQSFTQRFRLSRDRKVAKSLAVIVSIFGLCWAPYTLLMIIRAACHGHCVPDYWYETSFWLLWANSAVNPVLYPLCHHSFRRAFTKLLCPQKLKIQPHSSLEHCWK
Chain of Cytochrome P450 2C19 (P33261 whole entry): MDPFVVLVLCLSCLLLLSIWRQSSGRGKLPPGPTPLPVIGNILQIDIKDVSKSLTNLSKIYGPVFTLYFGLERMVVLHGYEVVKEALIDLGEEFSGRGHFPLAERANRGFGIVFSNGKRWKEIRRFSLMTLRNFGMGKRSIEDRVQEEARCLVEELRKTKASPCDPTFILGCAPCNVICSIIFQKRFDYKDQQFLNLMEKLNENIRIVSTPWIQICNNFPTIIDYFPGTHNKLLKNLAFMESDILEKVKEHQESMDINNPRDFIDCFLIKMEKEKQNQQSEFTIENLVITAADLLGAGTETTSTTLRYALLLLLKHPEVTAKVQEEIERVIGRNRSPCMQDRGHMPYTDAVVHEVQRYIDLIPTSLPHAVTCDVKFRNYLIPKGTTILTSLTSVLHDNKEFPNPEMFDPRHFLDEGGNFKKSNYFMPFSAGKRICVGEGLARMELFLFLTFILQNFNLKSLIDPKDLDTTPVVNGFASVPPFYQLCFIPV
Chain of Cytochrome P450 3A4 (P08684 whole entry): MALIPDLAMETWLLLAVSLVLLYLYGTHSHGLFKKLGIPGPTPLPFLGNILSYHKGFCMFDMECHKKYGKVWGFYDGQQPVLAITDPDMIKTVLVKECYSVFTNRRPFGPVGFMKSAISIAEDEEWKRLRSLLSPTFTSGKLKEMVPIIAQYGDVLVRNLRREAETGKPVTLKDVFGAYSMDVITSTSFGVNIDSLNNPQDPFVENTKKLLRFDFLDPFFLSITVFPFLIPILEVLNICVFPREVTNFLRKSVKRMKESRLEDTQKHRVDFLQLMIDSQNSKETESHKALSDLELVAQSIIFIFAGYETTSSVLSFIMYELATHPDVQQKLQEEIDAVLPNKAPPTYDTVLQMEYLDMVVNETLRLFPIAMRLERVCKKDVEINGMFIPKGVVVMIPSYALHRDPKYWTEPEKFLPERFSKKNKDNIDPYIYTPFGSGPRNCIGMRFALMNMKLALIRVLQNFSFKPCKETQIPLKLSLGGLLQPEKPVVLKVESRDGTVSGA
Chain of Nischarin (Rattus norvegicus) (Q4G017 whole entry): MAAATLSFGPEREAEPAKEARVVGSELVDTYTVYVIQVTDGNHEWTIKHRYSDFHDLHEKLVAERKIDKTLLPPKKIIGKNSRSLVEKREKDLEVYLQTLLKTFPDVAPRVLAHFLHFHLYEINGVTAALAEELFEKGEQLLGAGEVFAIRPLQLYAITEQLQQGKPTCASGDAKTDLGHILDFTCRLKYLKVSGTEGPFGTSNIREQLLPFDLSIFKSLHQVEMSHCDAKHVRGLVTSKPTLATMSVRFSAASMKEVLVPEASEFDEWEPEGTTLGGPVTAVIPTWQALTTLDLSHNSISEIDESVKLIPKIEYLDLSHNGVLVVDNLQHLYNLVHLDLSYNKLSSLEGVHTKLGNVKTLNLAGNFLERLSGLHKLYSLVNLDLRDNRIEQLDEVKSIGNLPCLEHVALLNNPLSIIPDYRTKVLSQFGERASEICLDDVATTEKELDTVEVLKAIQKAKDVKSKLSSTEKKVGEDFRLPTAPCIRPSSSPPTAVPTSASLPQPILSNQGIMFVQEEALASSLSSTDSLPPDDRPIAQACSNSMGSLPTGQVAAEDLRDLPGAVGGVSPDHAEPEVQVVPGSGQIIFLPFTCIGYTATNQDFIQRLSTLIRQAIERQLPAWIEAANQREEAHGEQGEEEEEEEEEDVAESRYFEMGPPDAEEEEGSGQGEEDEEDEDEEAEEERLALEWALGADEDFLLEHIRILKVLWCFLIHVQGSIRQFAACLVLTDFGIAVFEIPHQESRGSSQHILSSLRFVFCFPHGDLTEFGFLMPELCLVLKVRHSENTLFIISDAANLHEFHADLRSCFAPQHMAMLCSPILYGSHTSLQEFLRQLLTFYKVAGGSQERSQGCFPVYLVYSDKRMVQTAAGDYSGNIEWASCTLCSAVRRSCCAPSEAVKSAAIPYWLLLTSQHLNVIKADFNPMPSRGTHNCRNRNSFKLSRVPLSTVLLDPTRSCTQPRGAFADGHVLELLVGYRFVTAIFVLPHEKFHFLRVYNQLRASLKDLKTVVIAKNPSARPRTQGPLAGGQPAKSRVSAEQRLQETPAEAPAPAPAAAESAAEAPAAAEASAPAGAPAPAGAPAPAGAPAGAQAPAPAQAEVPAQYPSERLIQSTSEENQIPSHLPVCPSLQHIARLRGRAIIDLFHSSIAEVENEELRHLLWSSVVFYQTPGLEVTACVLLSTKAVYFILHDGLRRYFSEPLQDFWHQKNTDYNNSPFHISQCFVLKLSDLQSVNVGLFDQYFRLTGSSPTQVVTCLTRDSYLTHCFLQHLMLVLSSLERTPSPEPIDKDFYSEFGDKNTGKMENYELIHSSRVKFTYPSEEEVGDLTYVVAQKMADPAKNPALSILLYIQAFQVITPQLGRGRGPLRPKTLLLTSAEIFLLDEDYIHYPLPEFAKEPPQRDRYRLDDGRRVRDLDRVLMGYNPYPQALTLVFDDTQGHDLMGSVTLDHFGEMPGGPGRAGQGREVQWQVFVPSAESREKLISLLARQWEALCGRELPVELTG
Chain of Cytochrome P450 2D6 (P10635 whole entry): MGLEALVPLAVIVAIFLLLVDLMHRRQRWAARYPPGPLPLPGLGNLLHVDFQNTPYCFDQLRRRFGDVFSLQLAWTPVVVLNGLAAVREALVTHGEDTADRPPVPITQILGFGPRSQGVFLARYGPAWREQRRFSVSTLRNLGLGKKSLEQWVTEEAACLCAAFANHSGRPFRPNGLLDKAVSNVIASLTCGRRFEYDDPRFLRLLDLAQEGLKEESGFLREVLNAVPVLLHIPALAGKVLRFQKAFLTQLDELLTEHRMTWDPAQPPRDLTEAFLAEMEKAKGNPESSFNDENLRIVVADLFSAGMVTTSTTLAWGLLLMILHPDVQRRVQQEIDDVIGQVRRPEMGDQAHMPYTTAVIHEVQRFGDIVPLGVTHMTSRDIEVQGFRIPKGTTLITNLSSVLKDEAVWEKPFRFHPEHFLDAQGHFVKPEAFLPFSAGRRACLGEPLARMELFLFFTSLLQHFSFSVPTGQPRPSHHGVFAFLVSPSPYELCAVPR
Chain of Sigma non-opioid intracellular receptor 1 (Homo sapiens) (Q99720 whole entry): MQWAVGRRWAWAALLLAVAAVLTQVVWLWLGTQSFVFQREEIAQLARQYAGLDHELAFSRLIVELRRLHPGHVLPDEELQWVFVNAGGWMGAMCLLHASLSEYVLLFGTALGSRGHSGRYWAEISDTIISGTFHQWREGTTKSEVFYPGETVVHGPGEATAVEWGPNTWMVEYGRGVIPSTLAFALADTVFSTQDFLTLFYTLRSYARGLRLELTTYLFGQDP
Chain of Cytochrome P450 2C9 (P11712 whole entry): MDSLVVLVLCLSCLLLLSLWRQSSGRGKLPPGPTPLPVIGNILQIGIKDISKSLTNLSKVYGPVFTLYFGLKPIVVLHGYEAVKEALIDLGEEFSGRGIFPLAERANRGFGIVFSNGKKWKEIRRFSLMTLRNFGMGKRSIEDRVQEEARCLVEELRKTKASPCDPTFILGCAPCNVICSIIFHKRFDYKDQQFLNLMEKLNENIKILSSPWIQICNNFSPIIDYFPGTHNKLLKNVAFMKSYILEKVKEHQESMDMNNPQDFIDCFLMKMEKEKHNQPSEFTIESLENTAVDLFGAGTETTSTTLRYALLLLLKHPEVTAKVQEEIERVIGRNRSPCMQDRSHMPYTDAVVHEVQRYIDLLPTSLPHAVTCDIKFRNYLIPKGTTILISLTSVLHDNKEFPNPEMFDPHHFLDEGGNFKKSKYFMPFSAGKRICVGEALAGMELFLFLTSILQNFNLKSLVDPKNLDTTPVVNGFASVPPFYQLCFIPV

SMILES: CC1(C)CCCN1CCCOc1ccc(C(=O)CN2CCOCC2)cc1
- Ki (Histamine H3 receptor [1]): > 1 µM
- Ki (Histamine H3 receptor [2]): > 1 µM

SMILES: C[C@@H]1CN(CC(=O)c2ccc(OCCCN3CCC[C@H]3C)cc2)C[C@H](C)O1
- Ki (Histamine H3 receptor [1]): 0.01 µM
- Ki (Histamine H3 receptor [2]): 0.078 µM

SMILES: C[C@@H]1CCCN1CCCOc1ccc(C(=O)C(C)(C)N2CCOCC2)cc1
- half-life [3]: 9 min
- half-life [4]: 10 min
- half-life [5]: > 40 min
- half-life [6]: 8 min
- Ki (Histamine H3 receptor [1]): 0.009 µM
- Ki (Histamine H3 receptor [2]): 0.033 µM

SMILES: CC(C(=O)c1ccc(OCCCN2CCC[C@H]2C)cc1)N1CCOCC1 (stereo partly specified)
- half-life [3]: > 40 min
- half-life [4]: > 40 min
- half-life [5]: > 40 min
- half-life [6]: > 40 min
- Ki (Histamine H3 receptor [1]): 0.008 µM
- Ki (Histamine H3 receptor [2]): 0.105 µM

SMILES: COC[C@@H]1CCCN1CCCOc1ccc(C(=O)CN2CCOCC2)cc1
- Ki (Histamine H3 receptor [1]): > 3 µM
- Ki (Histamine H3 receptor [2]): > 3 µM

SMILES: O=C(CN1CCOCC1)c1ccc(OCCCN2CCCCC2)cc1
- Ki (Histamine H3 receptor [1]): 0.066 µM
- Ki (Histamine H3 receptor [2]): 0.44 µM

Now from value to compound, other results behind:

- Ki (Histamine H3 receptor [1]): 0.032 µM
- Ki (Histamine H3 receptor [2]): 0.174 µM
SMILES: O=C(CN1CCCCC1)c1ccc(OCCCN2CCCC2)cc1

- Ki (Histamine H3 receptor [1]): 0.019 µM
- Ki (Histamine H3 receptor [2]): 0.244 µM
SMILES: Cc1cc(OCCCN2CCC[C@H]2C)ccc1C(=O)CN1CCOCC1

- bioavailability [7]: 14%
- solubility [9]: > 145 µg/mL
- Kp at 1 h [14]: 30.7
- inhibition [16]: 78%
- AUC (Rattus norvegicus [18]): 109 ng·h/mL
- IC50 (Cytochrome P450 2D6): > 30 µM
- IC50 (Cytochrome P450 1A2): > 30 µM
- IC50 (Cytochrome P450 2C9): > 30 µM
- IC50 (Cytochrome P450 2C19): > 30 µM
- inhibition [22]: 67%
- Ki (Histamine H3 receptor [2]): 0.05 µM
- IC50 (Cytochrome P450 3A4): > 30 µM
- concentration at 1 h [26]: 3770 ng/g
SMILES: C[C@@H]1CCCN1CCCOc1ccc(C(=O)CN2CCOCC2)cc1
- Time (Rattus norvegicus [8]): 118 min
- Activity (Rattus norvegicus [10]): Active
- Activity (Rattus norvegicus [11]): 93%
- fold change (FC) (Rattus norvegicus [12]): 2.2
- Activity (Rattus norvegicus [13]): Active
- Activity (Rattus norvegicus [15]): Non-toxic
- fold change (FC) (Rattus norvegicus [17]): 2
- Activity (Rattus norvegicus [19]): inactive
- Time (Rattus norvegicus [20]): 163 min
- Activity (Rattus norvegicus [21]): inactive
- Activity (Rattus norvegicus [23]): Dose-dependent effect
- Time (Rattus norvegicus [24]): 222 min
- Activity (Rattus norvegicus [25]): Active
- Activity (Rattus norvegicus [27]): Active

- Ki (Histamine H3 receptor [2]): 0.885 µM
SMILES: C[C@H]1CCCN1CCCOc1ccc(C(=O)CN2CCOCC2)cc1

- Ki (Histamine H3 receptor [1]): 0.106 µM
- Ki (Histamine H3 receptor [2]): 0.594 µM
SMILES: O=C(CN1CCOCC1)c1ccc(OCCCN2CCCC2)cc1

- Drug uptake (Brain): Not Active
- Ki (Histamine H3 receptor [2]): 0.056 µM
- concentration at 4 h [28]: 1610 ng/g
- concentration at 1 h [26]: 3930 ng/g
- concentration at 6 h [29]: 955 ng/g
SMILES: CC1CCCN1CCCOc1ccc(C(=O)CN2CCOCC2)cc1 (racemic)

- Ki (Histamine H3 receptor [1]): 1.17 µM
- Ki (Histamine H3 receptor [2]): > 3 µM
SMILES: COC[C@H]1CCCN1CCCOc1ccc(C(=O)CN2CCOCC2)cc1
